Data as given in ChEMBL document CHEMBL1126706, “Structure-activity relationship of N-[2-(dimethylamino)-6-[3-(5-methyl-4-phenyl-1H-imidazol-1-yl)propoxy] phenyl]-N'-pentylurea and analogues. Novel potent inhibitors of acyl-CoA:cholesterol O-acyltransferase with antiatherosclerotic activity” (J Med Chem, 1993).

Key:
[1] = target: T1, Acyl-CoA:cholesterol acyltransferase (Oryctolagus cuniculus, UniProt Q95214); assay: Tested for inhibition against acyl coenzyme A:cholesterol acyltransferase from rabbit aorta homogenate.; assay type: tissue-based
T1 sequence (Q95214 whole entry): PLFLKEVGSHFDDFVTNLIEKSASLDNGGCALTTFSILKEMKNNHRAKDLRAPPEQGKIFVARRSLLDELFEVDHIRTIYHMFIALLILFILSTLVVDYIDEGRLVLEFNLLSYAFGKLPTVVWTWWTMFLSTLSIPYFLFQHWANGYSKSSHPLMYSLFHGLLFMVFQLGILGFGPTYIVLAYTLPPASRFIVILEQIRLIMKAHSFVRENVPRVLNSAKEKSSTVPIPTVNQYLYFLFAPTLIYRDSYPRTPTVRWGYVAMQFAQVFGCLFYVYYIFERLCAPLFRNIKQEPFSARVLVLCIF

O-acyltransferase = O-acyltransferase (Oryctolagus cuniculus, UniProt G1SFD9); assay: Tested for inhibition against acyl coenzyme A:cholesterol acyltransferase from rabbit intestine microsomes.
Chain of O-acyltransferase (G1SFD9 1-524): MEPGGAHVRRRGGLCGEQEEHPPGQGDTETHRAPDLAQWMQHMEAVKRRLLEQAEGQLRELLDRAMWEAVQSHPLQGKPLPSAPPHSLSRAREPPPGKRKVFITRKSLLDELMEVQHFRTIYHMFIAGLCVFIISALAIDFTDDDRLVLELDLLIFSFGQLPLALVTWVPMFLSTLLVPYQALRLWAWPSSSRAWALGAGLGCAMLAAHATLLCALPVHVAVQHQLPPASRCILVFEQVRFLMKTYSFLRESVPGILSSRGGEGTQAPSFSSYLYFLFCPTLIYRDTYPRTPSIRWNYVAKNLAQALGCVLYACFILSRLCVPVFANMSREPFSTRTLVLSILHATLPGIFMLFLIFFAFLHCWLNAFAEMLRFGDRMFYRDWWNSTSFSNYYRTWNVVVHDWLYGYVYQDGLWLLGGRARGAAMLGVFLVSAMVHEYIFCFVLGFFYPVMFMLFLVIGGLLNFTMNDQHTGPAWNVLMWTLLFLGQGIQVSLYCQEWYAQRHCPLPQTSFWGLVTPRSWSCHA
Outline: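 Intestinal mucosa microsomes from NZW rabbit (10000g then 105000g pellet, buffered sucrose pH 7.4). Endogenous cholesterol plus 40 μM [1-14C]oleoyl-CoA in K2HPO4 buffer pH 7.4 with 2.4 mg/mL BSA; compound preincubated 3 min at 37 °C, enzyme (8 mg protein/mL) added, 2 min reaction, chloroform/methanol 2:1 stop. IC50 from triplicate tubes per concentration.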

Rattus norvegicus [2] = assay: Tested for cholesterol lowering activity in rats after a dose of 50 mg/kg once a day for 2 days; assay type: functional
Outline: (§1)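 Male Sprague-Dawley rats, 5 weeks old, fed chow with 1% cholesterol and 0.5% cholic acid while given drug orally once daily as a suspension in 2% Sefuzol. Starved 5 h after last dose, bled from abdominal aorta under ether; serum total cholesterol measured enzymatically. Result as percent of control (n ≥ 4).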

Rattus norvegicus [3] = assay: Tested for cholesterol lowering activity in rats after a dose of 10 mg/kg once a day for 5 days; assay type: functional; outline: as §1
Rattus norvegicus [4] = assay: Tested for cholesterol lowering activity in rats after a dose of 30 mg/kg once a day for 5 days; assay type: functional; conditions: dose 10 mg/kg; in the assay text read “10 mg/kg” for “30 mg/kg”; outline: as §1
Oryctolagus cuniculus [5] = species on record: Oryctolagus cuniculus; assay: Tested for the atheromatous lesion development in rabbit; assay type: functional
Outline: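 Male NZW rabbits (2.5-3.0 kg) fed 100 g/day chow with 0.5% cholesterol and 0.5% olive oil for 8 weeks, randomized by plasma cholesterol, then 4 weeks with drug mixed in diet (0.2% then 0.1% w/w, or 0.1% w/w). Thoracic aorta halved: one half formalin-fixed, Sudan IV-stained, stained area measured by image analysis; other half cholesterol content by TLC-FID. Mean ± SEM, 7-12 per group, Student's t test.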

Oryctolagus cuniculus [6] = assay: Tested for the plasma total cholesterol level in rabbit after administration of 0.2% (w/w) of drug for first 4 days; assay type: functional, organism-based
Outline: (§2)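 Male NZW rabbits (2.5-3.0 kg) were fed chow with 0.5% cholesterol and 0.5% olive oil, 100 g/day, for 8 weeks, then randomized by plasma cholesterol. Drug was mixed into the diet for 4 weeks, either 0.2% (w/w) for 4 days then 0.1%, or 0.1% throughout. Plasma total cholesterol was measured enzymatically in EDTA ear-vein blood. Mean ± SEM; Student's t test vs control.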

Rattus norvegicus [7] = species on record: Rattus norvegicus; assay: Tested for hypocholesterolemic activity required to decrease serum total cholesterol; assay type: functional
Outline: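 Male Sprague-Dawley rats (5 weeks) on 1% cholesterol/0.5% cholic acid chow; drug in 2% Sefuzol given orally once daily for 5 days. Serum total cholesterol measured enzymatically after 5 h fast. ED30 (mg/kg dose lowering serum cholesterol to 30% of control) read from dose-response curve of at least 3 doses, n = 4 or 5.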

Oryctolagus cuniculus [8] = assay: Tested for the plasma total cholesterol level in rabbit after administration of 0.1% (w/w) of drug for first 4 days; assay type: functional, organism-based; outline: as §2

Row | SMILES | IC50 [1] | IC50 (O-acyltransferase) | Cholesterol reduction (Rattus norvegicus [3]) | further results
1 | CN(C)c1cccc(OCCCn2cnc(-c3ccccc3)c2)c1NC(=O)NC(C)(C)C | 990 nM | 130 nM | – | Cholesterol reduction (Rattus norvegicus [2]): -12%
2 | CCCCCNC(=O)Nc1c(OCCn2cnc(-c3ccccc3)c2)cccc1N(C)C | 1400 nM | 170 nM | – | –
3 | CCCCCNC(=O)Nc1ccc(OCCCn2cnc(-c3ccccc3)c2C)cc1N(C)C | 1500 nM | 2400 nM | – | –
4 | CN(C)c1cccc(OCCCn2cnc(-c3ccccc3)c2)c1NC(=O)NC1CCCC1 | 3530 nM | 240 nM | – | Cholesterol reduction (Rattus norvegicus [2]): -24%
5 | CCCCCNC(=O)Nc1c(NCCCn2cnc(-c3ccccc3)c2C)cccc1N(C)C | 2200 nM | 470 nM | – | –
6 | CCCCCNC(=O)Nc1c(OCCCn2cnc(-c3ccc(OC)cc3)c2)c(Br)cc(Br)c1N(C)C | 1300 nM | 2400 nM | – | –
7 | CCCCCNC(=O)Nc1cccc(OCCCn2cnc(-c3ccccc3)c2C)c1N(C)C | 3200 nM | 5800 nM | – | –
8 | CCCCCNC(=O)Nc1c(OCCCn2cnc(-c3ccccc3)c2)cccc1N(C)C | 160 nM | 31 nM | – | Surface involvement (Oryctolagus cuniculus [5]): 22.8%; Plasma total cholesterol (Oryctolagus cuniculus [6]): 830 mg/dL; ED30 (Rattus norvegicus [7]): 14 mg/kg; Cholesterol reduction (Rattus norvegicus [2]): -51%
9 | CCCCCNC(=O)Nc1c(OCCCCn2cnc(-c3ccccc3)c2)cccc1N(C)C | 780 nM | 160 nM | – | –
10 | CCCCCNC(=O)Nc1c(OCCCn2cnc(-c3ccc(OC)cc3)c2)cccc1N(C)C | 1330 nM | 59 nM | -36% | –
11 | CCNC(=O)Nc1c(OCCCn2cnc(-c3ccccc3)c2)cccc1N(C)C | > 10000 nM | 870 nM | – | Cholesterol reduction (Rattus norvegicus [2]): 2%
12 | CCCNC(=O)Nc1c(OCCCn2cnc(-c3ccccc3)c2)cccc1N(C)C | 7230 nM | 660 nM | – | –
13 | CCCCCNC(=O)Nc1c(OCCCNCCc2ccccc2)cccc1N(C)C | 3440 nM | 960 nM | -18% | –
14 | CCCCCNC(=O)Nc1c(OCCCn2cnc(-c3cccc4ccccc34)c2)cccc1N(C)C | 1550 nM | 65 nM | -30% | –
15 | CCCCCNC(=O)Nc1c(OCCCn2cnc(-c3ccccc3)c2C)cccc1N(C)C | 110 nM | – | -49% | Surface involvement (Oryctolagus cuniculus [5]): 21%; ED30 (Rattus norvegicus [7]): 4.5 mg/kg; Plasma total cholesterol (Oryctolagus cuniculus [8]): 800 mg/dL
16 | CCCCCCNc1c(OCCCn2cnc(-c3ccccc3)c2)cccc1N(C)C | 3300 nM | 11000 nM | – | –
17 | CN(C)c1cccc(OCCCn2cnc(-c3ccccc3)c2)c1NC(=O)NC1CCCCC1 | 1070 nM | 73 nM | – | Cholesterol reduction (Rattus norvegicus [2]): -42%
18 | CCCCNC(=O)Nc1c(OCCCn2cnc(-c3ccccc3)c2)cccc1N(C)C | 810 nM | 140 nM | – | Surface involvement (Oryctolagus cuniculus [5]): 23.5%; Plasma total cholesterol (Oryctolagus cuniculus [6]): 1190 mg/dL; ED30 (Rattus norvegicus [7]): 75 mg/kg; Cholesterol reduction (Rattus norvegicus [2]): -37%
19 | CCCCCNC(=O)Nc1c(OCCCn2cnc(-c3ccccc3)c2C)ncnc1N(C)C | 11000 nM | 5500 nM | – | –
20 | CCCCCCNC(=O)Nc1c(OCCCn2cnc(-c3ccccc3)c2)cccc1N(C)C | 50 nM | 60 nM | – | Surface involvement (Oryctolagus cuniculus [5]): 30.6%; Plasma total cholesterol (Oryctolagus cuniculus [6]): 924 mg/dL; ED30 (Rattus norvegicus [7]): 1.3 mg/kg; Cholesterol reduction (Rattus norvegicus [2]): -57%

Further molecules by falling IC50 [1], results first:

Row | IC50 [1] | IC50 (O-acyltransferase) | SMILES | Cholesterol reduction (Rattus norvegicus [3]) | further results
21 | 730 nM | 160 nM | CCCCCNC(=O)Nc1c(OCCCn2cc(-c3ccc(OC)cc3)nc2C)cccc1N(C)C | -15% | –
22 | 620 nM | 180 nM | CCCCCNC(=O)Nc1c(OCCCn2cnc3ccccc32)cccc1N(C)C | -12% | –
23 | 480 nM | 380 nM | CCCCCNC(=O)Nc1c(OCCCn2ccnc2-c2ccccc2)cccc1N(C)C | – | Cholesterol reduction (Rattus norvegicus [4]): -12%
24 | 470 nM | 340 nM | CCCCCNC(=O)Nc1c(OCCCN2CCC(c3ccccc3)CC2)cccc1N(C)C | -27% | –
25 | 430 nM | 54 nM | CCCCCNC(=O)Nc1c(OCCCn2cnc(-c3ccc(CCCC)cc3)c2)cccc1N(C)C | -46% | –
26 | 410 nM | 410 nM | CCCCCNC(=O)Nc1cc(OCCCn2cnc(-c3ccccc3)c2C)ccc1N(C)C | – | –
27 | 400 nM | 930 nM | CCCCCNC(=O)N(C)c1c(OCCCn2cnc(-c3ccccc3)c2)cccc1N(C)C | – | –
28 | 290 nM | 770 nM | CCCCCNC(=O)Nc1c(OCCCn2nc3ccccc3n2)cccc1N(C)C | -3.4% | –
29 | 280 nM | 550 nM | CCCCCN(C)C(=O)Nc1c(OCCCn2cnc(-c3ccccc3)c2)cccc1N(C)C | – | –
30 | 250 nM | 410 nM | CCCCCNC(=O)Nc1c(N(C)C)ccc(C)c1OCCCn1cnc(-c2ccccc2)c1 | – | –
31 | 230 nM | 23 nM | CCCCCNC(=O)Nc1c(OCCCn2nnc(-c3ccccc3)n2)cccc1N(C)C | -48% | –
32 | 210 nM | 85 nM | CCCCCNC(=O)Nc1c(OCCCn2cnc(C)c2-c2ccccc2)cccc1N(C)C | -46% | –
33 | 180 nM | 32 nM | CCCCCNC(=O)Nc1c(OCCCn2ncc(-c3ccccc3)n2)cccc1N(C)C | -32% | –
34 | 180 nM | – | CCCCCNC(=O)Nc1c(OCCCN2CCN(c3ccccc3)CC2)cccc1N(C)C | -44% | –
35 | 140 nM | 170 nM | CCCCCNC(=O)Nc1c(CCCCn2cnc(-c3ccccc3)c2C)cccc1N(C)C | -37% | –
36 | 100 nM | 200 nM | CCCCCC(=O)Nc1c(OCCCn2cnc(-c3ccccc3)c2)cccc1N(C)C | – | Cholesterol reduction (Rattus norvegicus [2]): 3%
37 | 58 nM | 56 nM | CCCCCNC(=O)Nc1c(SCCCn2cnc(-c3ccccc3)c2C)cccc1N(C)C | – | –
